# Test results from ChEMBL document CHEMBL1667760, “Synthesis and biological evaluation of 3,5-diaryl isoxazoline/isoxazole linked 2,3-dihydroquinazolinone hybrids as anticancer agents” (2011).
# Activity calls are given as the source filed them. The calls are words filed in the database; no cut-off is given here.
# Columns and labels:
# KM12 = assay: Cytotoxicity against human KM12 cells after 48 hrs by sulforhodamine B assay; type: functional; conditions: KM12, 48 h
# In short: (§1)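 Run by the NCI 60-cell-line screen. A one-dose pre-test was done first, followed by the main test over a 5-log dose range (10^-4 to 10^-8 M). Results are reported as log molar GI50 (50% net growth inhibition), TGI (total growth inhibition) and LC50 (50% net cell death), with mean-graph midpoints across all lines.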
# CCRF-CEM = assay: Cytotoxicity against human CCRF-CEM cells after 48 hrs by sulforhodamine B assay; type: functional; in short: as §1
# MCF7 [1] = assay: Cell cycle arrest in human MCF7 cells assessed as accumulation at G1 phase at 5 uM after 24 hrs using propidium iodide staining by flow cytometry relative to control; type: functional
# In short: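 MCF-7 cells were seeded at 5×10^5 per 60 mm dish and grown 24 h. They were then exposed to 5 uM compound for a further 24 h, with untreated control cells alongside. Cells were trypsinised, fixed in ice-cold 70% ethanol (4 °C, 30 min), treated with 1 mg/ml RNase A (37 °C, 30 min) and stained with propidium iodide/citrate/Triton solution. DNA content was read by flow cytometry on 20,000 events.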
# Tubulin (Homo sapiens) = Tubulin (Homo sapiens) (UniProt P68371+Q9H4B7+P0DPH7+P68366+Q13509+Q71U36+P04350+Q3ZCM7+P07437+P68363+Q9BQE3+Q6PEY2+Q13885+Q9BVA1+Q9BUF5); assay: Inhibition of tubulin polymerization in human MCF7 cells assessed as disrupted microtubule organization at 5 uM after 48 hrs by microscopic analysis; type: cell-based
# In short: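 MCF-7 cells on coverslips incubated 48 h with or without compound. Fixed in 3% paraformaldehyde/0.02% glutaraldehyde, permeabilized in -20 °C methanol, blocked with 1% BSA. Stained with mouse monoclonal anti-tubulin and FITC secondary; confocal imaging to judge microtubule network integrity.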
# DU-145 = assay: Cytotoxicity against human DU145 cells after 48 hrs by sulforhodamine B assay; type: functional; conditions: DU-145, 48 h; in short: as §1
# SK-OV-3 = assay: Cytotoxicity against human SKOV3 cells after 48 hrs by sulforhodamine B assay; type: functional; conditions: SK-OV-3, 48 h; in short: as §1
# MCF7 [2] = assay: Induction of apoptosis in human MCF7 cells assessed as increase of cleaved PARP level at 5 uM after 24 hrs by Western blotting; type: functional, cell-based
# In short: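 MCF-7 cells, kept in DMEM with 10% fetal calf serum at 37 °C under 5% CO2, treated 24 h. Lysis in ice-cold RIPA with protease inhibitors; Bradford quantitation; 30 µg protein per lane on 12% SDS-PAGE, then PVDF. Primary antibodies (1:500) at 4 °C overnight; HRP secondary (1:2000); chemiluminescence detection; β-actin loading control.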
# M14 = assay: Cytotoxicity against human M14 cells after 48 hrs by sulforhodamine B assay; type: functional; conditions: M14, 48 h; in short: as §1
# NCI-H23 = assay: Cytotoxicity against human NCI-H23 cells after 48 hrs by sulforhodamine B assay; type: functional; conditions: NCI-H23, 48 h; in short: as §1
# SN12C = assay: Cytotoxicity against human SN12C cells after 48 hrs by sulforhodamine B assay; type: functional
# In short: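 NCI 60-cell-line panel screen of human tumor lines: a one-dose pre-test, then the main test over a 5-log range (10^-4–10^-8 M). GI50, TGI and LC50 are reported as log molar concentrations for 50% net growth inhibition, total growth inhibition and 50% net cell death. Mean graph midpoints are also calculated.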
# NCI-H460 = assay: Cytotoxicity against human NCI-H460 cells after 48 hrs by sulforhodamine B assay; type: functional; conditions: NCI-H460, 48 h; in short: as §1
# SF-539 = assay: Cytotoxicity against human SF539 cells after 48 hrs by sulforhodamine B assay; type: functional; conditions: SF-539, 48 h; in short: as §1
# A549 = assay: Cytotoxicity against human A549 cells after 48 hrs by sulforhodamine B assay; type: functional; conditions: A549, 48 h
# In short: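 Cells were grown in RPMI 1640 with 10% FBS and 2 mM L-glutamine, plated at densities set by doubling time, and pre-incubated 24 h at 37 °C, 5% CO2. Drugs were tested at 0.1, 1, 10 and 100 µM in triplicate wells for 48 h continuous exposure. Cells were fixed with 10% TCA (final) and stained with 0.4% SRB. A540 was read against a 690 nm reference, and percent growth was calculated relative to control. Experiments were repeated three times.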
# CAKI-1 = assay: Cytotoxicity against human Caki1 cells after 48 hrs by sulforhodamine B assay; type: functional; conditions: CAKI-1, 48 h; in short: as §1
# HOP-62 = assay: Cytotoxicity against human HOP62 cells after 48 hrs by sulforhodamine B assay; type: functional; conditions: HOP-62, 48 h; in short: as §1
# A498 = assay: Cytotoxicity against human A498 cells after 48 hrs by sulforhodamine B assay; type: functional; conditions: A498, 48 h; in short: as §1
# SF-295 = assay: Cytotoxicity against human SF295 cells after 48 hrs by sulforhodamine B assay; type: functional; conditions: SF-295, 48 h; in short: as §1
# [3] = read-out: pLC50 (the source's name) (converted)
smiles,measurement,setting,value
COc1cc(C2NC(=O)c3ccccc3N2)ccc1OCCCCCOc1c(OC)cc(C2=NOC(c3cc(OC)c(OC)c(OC)c3)C2)cc1OC (stereo not given),GI50,KM12,5.5 µM
same,CC50,KM12; [3],> 100 µM
same,TGI,KM12; read-out: pTGI,> 100 µM
same,GI50,CCRF-CEM,0.631 µM
same,CC50,CCRF-CEM; [3],> 100 µM
same,TGI,CCRF-CEM; read-out: pTGI,> 100 µM
same,Activity,MCF7 [1],32.15%
same,inhibition,Tubulin (Homo sapiens),Active
same,GI50,DU-145,22.4 µM
same,CC50,DU-145; [3],> 100 µM
same,TGI,DU-145; read-out: pTGI,> 100 µM
same,GI50,SK-OV-3,25.1 µM
same,CC50,SK-OV-3; [3],> 100 µM
same,TGI,SK-OV-3; read-out: pTGI,> 100 µM
same,Activity,MCF7 [2],Active
same,GI50,M14,20.9 µM
same,CC50,M14; [3],> 100 µM
same,TGI,M14; read-out: pTGI,> 100 µM
same,GI50,NCI-H23,0.603 µM
same,CC50,NCI-H23; [3],> 100 µM
same,TGI,NCI-H23; read-out: pTGI,> 100 µM
same,GI50,SN12C,25.1 µM
same,CC50,SN12C; [3],> 100 µM
same,TGI,SN12C; read-out: pTGI,> 100 µM
same,GI50,NCI-H460,13.5 µM
same,CC50,NCI-H460; [3],> 100 µM
same,TGI,NCI-H460; read-out: pTGI (converted),60.3 µM
same,GI50,SF-539,17.8 µM
same,CC50,SF-539; [3],> 100 µM
same,TGI,SF-539; read-out: pTGI (converted),89.1 µM
same,LC50,A549,> 100 µM
same,GI50,A549; read-out: pGI50 (converted),0.324 µM
same,TGI,A549; read-out: pTGI,> 100 µM
same,GI50,CAKI-1,> 100 µM
same,CC50,CAKI-1; [3],> 100 µM
same,TGI,CAKI-1; read-out: pTGI,> 100 µM
same,GI50,HOP-62,19.1 µM
same,CC50,HOP-62; [3],> 100 µM
same,TGI,HOP-62; read-out: pTGI (converted),81.3 µM
same,GI50,A498,19.5 µM
same,CC50,A498; [3],> 100 µM
same,TGI,A498; read-out: pTGI,> 100 µM
same,GI50,SF-295,0.398 µM
same,CC50,SF-295; [3],> 100 µM
same,TGI,SF-295; read-out: pTGI,> 100 µM
